Laboratory results as given in ChEMBL document CHEMBL3271970, “Radiopharmaceuticals. 16. Halogenated dopamine analogs. Synthesis and radiolabeling of 6-iododopamine and tissue distribution studies in animals” (J Med Chem, 1976).

Legend:
Mus musculus [1] = experiment: Biodistribution in adrenal gland of mouse assessed per organ at 8 to 11 x 10^-8 mol, iv measured after 30 mins; assay type: ADME, organism-based; conditions: in vivo, 0.5 h
How it was run: (§1)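 [131I]- or [123I]-6-iododopamine in water or saline, used within 30 min of preparation. Injected iv at 8-11 × 10^-8 mol/mouse. Mice killed by ether overdose at 5-240 min; 3-10 mice per time point. Tissue radioactivity expressed as % dose/organ ± SD.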

Blood [2] = experiment: Biodistribution in blood of rat at 3.6 x 10^-8 mol, iv measured after 30 mins; assay type: ADME, organism-based; conditions: in vivo, 0.5 h
How it was run: (§2)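 [131I]-6-iododopamine in water or saline, used within 30 min of preparation. Injected iv at 3.6 × 10^-8 mol/rat. Rats killed by ether overdose at 5 min to 24 h. Blood radioactivity expressed as % dose/g, mean ± SD of four rats.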

Liver [3] = experiment: Biodistribution in liver of mouse assessed per organ at 8 to 11 x 10^-8 mol, iv measured after 240 mins; assay type: ADME, organism-based; conditions: in vivo, 4 h; how it was run: as §1
Rattus norvegicus [4] = experiment: Biodistribution in thyroid gland of rat assessed per organ at 3.6 x 10^-8 mol, iv measured after 4 hrs; assay type: ADME, organism-based; conditions: in vivo
How it was run: (§3)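 [131I]-labelled tracer in water or saline, injected within 30 min of preparation. Rats given 3.6 × 10^-8 mol/rat iv, killed by ether overdose at each time point. Organs excised and radioactivity counted as % dose/organ, mean ± SD of four rats.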

Adrenal medulla [5] = experiment: Biodistribution in adrenal medulla of rat assessed per organ at 3.6 x 10^-8 mol, iv measured after 2 hrs; assay type: ADME, organism-based; conditions: in vivo
How it was run: (§4)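 [131I]-6-iododopamine in water or saline, used within 30 min of preparation. Injected iv at 3.6 × 10^-8 mol/rat. Rats killed by ether overdose at 5, 30 or 60 min, or at 2, 4 or 24 h. Tissue radioactivity expressed as % dose/organ, mean ± SD of four rats.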

Rattus norvegicus [6] = experiment: Biodistribution in thyroid gland of rat assessed per organ at 3.6 x 10^-8 mol, iv measured after 60 mins; assay type: ADME, organism-based; conditions: in vivo, 1 h; how it was run: as §3
Mus musculus [7] = experiment: Biodistribution in thyroid gland of mouse assessed per organ at 8 to 11 x 10^-8 mol, iv measured after 5 mins; assay type: ADME, organism-based; conditions: in vivo
How it was run: (§5)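 Tracer labelled with either 123I or 131I, in water or saline, used within 30 min of preparation. Mice dosed iv at 8-11 × 10^-8 mol/mouse and killed by ether overdose. Organs counted as % dose/organ ± SD, n = 3-10 mice per time point.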

Kidney [8] = experiment: Biodistribution in kidney of rat assessed per organ at 3.6 x 10^-8 mol, iv measured after 4 hrs; assay type: ADME, organism-based; conditions: in vivo; how it was run: as §4
Mus musculus [9] = experiment: Biodistribution in thyroid gland of mouse assessed per organ at 8 to 11 x 10^-8 mol, iv measured after 30 mins; assay type: ADME, organism-based; conditions: in vivo, 0.5 h; how it was run: as §5
Liver [10] = experiment: Biodistribution in liver of rat assessed per organ at 3.6 x 10^-8 mol, iv measured after 5 mins; assay type: ADME, organism-based; conditions: in vivo; how it was run: as §3
Liver [11] = experiment: Biodistribution in liver of mongrel dog assessed per organ at 1.29 x 10^-6 mol, iv measured after 24 hrs; assay type: ADME, organism-based, Canis lupus familiaris; conditions: in vivo
How it was run: (§6)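 Radioiodinated ([123I] or [131I]) 6-iododopamine in water or saline, used within 30 min of preparation. Given iv at 1.29 × 10^-6 mol/dog; one dog per time point, killed at 2 or 24 h. Large organs counted as three samples and averaged; adrenals and thyroid taken intact and counted. Expressed as % dose/organ.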

Liver [12] = experiment: Biodistribution in liver of rat assessed per organ at 3.6 x 10^-8 mol, iv measured after 60 mins; assay type: ADME, organism-based; conditions: in vivo, 1 h; how it was run: as §3
Liver [13] = experiment: Biodistribution in liver of mouse assessed per organ at 8 to 11 x 10^-8 mol, iv measured after 60 mins; assay type: ADME, organism-based; conditions: in vivo, 1 h; how it was run: as §1
Mus musculus [14] = experiment: Biodistribution in thyroid gland of mouse assessed per organ at 8 to 11 x 10^-8 mol, iv measured after 240 mins; assay type: ADME, organism-based; conditions: in vivo, 4 h; how it was run: as §5
Mus musculus [15] = experiment: Biodistribution in adrenal gland of mouse assessed per organ at 8 to 11 x 10^-8 mol, iv measured after 240 mins; assay type: ADME, organism-based; conditions: in vivo, 4 h; how it was run: as §1
Liver [16] = experiment: Biodistribution in liver of rat assessed per organ at 3.6 x 10^-8 mol, iv measured after 4 hrs; assay type: ADME, organism-based; conditions: in vivo; how it was run: as §3
Mus musculus [17] = experiment: Biodistribution in adrenal gland of mouse assessed per organ at 8 to 11 x 10^-8 mol, iv measured after 60 mins; assay type: ADME, organism-based; conditions: in vivo, 1 h; how it was run: as §1
[18] = Biodistribution in kidney of mongrel dog assessed per organ at 1.29 x 10^-6 mol, iv measured after 2 hrs; assay type: ADME, organism-based, Canis lupus familiaris; conditions: in vivo; how it was run: as §6
Rattus norvegicus [19] = experiment: Biodistribution in adrenal cortex of rat assessed per organ at 3.6 x 10^-8 mol, iv measured after 5 mins; assay type: ADME, organism-based; conditions: in vivo; how it was run: as §4
[20] = Biodistribution in adrenal cortex of mongrel dog assessed per organ at 1.29 x 10^-6 mol, iv measured after 2 hrs; assay type: ADME, organism-based, Canis lupus familiaris; conditions: in vivo; how it was run: as §6
[21] = Biodistribution in adrenal medulla of mongrel dog assessed per organ at 1.29 x 10^-6 mol, iv measured after 24 hrs; assay type: ADME, organism-based, Canis lupus familiaris; conditions: in vivo; how it was run: as §6
[22] = Biodistribution in adrenal cortex of mongrel dog assessed per organ at 1.29 x 10^-6 mol, iv measured after 24 hrs; assay type: ADME, organism-based, Canis lupus familiaris; conditions: in vivo; how it was run: as §6
Kidney [23] = experiment: Biodistribution in kidney of rat assessed per organ at 3.6 x 10^-8 mol, iv measured after 60 mins; assay type: ADME, organism-based; conditions: in vivo, 1 h; how it was run: as §4
Kidney [24] = experiment: Biodistribution in kidney of mouse assessed per organ at 8 to 11 x 10^-8 mol, iv measured after 30 mins; assay type: ADME, organism-based; conditions: in vivo, 0.5 h; how it was run: as §1
Rattus norvegicus [25] = experiment: Biodistribution in adrenal cortex of rat assessed per organ at 3.6 x 10^-8 mol, iv measured after 30 mins; assay type: ADME, organism-based; conditions: in vivo, 0.5 h; how it was run: as §4
Mus musculus [26] = experiment: Biodistribution in thyroid gland of mouse assessed per organ at 8 to 11 x 10^-8 mol, iv measured after 60 mins; assay type: ADME, organism-based; conditions: in vivo, 1 h; how it was run: as §5
Kidney [27] = experiment: Biodistribution in kidney of mouse assessed per organ at 8 to 11 x 10^-8 mol, iv measured after 5 mins; assay type: ADME, organism-based; conditions: in vivo; how it was run: as §1
Blood [28] = experiment: Biodistribution in blood of rat at 3.6 x 10^-8 mol, iv measured after 24 hrs; assay type: ADME, organism-based; conditions: in vivo; how it was run: as §2
[29] = Biodistribution in thyroid gland of mongrel dog assessed per organ at 1.29 x 10^-6 mol, iv measured after 24 hrs; assay type: ADME, organism-based, Canis lupus familiaris; conditions: in vivo
How it was run: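 Radioiodine-labelled tracer given at 1.29 × 10^-6 mol/dog. One dog per time point, killed at 2 or 24 h. Thyroids and other small organs were taken intact and counted. Large organs were sampled three times and averaged. Result given as % dose/organ.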

Kidney [30] = experiment: Biodistribution in kidney of rat assessed per organ at 3.6 x 10^-8 mol, iv measured after 30 mins; assay type: ADME, organism-based; conditions: in vivo, 0.5 h; how it was run: as §4
Liver [31] = experiment: Biodistribution in liver of rat assessed per organ at 3.6 x 10^-8 mol, iv measured after 24 hrs; assay type: ADME, organism-based; conditions: in vivo; how it was run: as §3
Blood [32] = experiment: Biodistribution in blood of rat at 3.6 x 10^-8 mol, iv measured after 5 mins; assay type: ADME, organism-based; conditions: in vivo; how it was run: as §2
Adrenal medulla [33] = experiment: Biodistribution in adrenal medulla of rat assessed per organ at 3.6 x 10^-8 mol, iv measured after 5 mins; assay type: ADME, organism-based; conditions: in vivo; how it was run: as §4
Rattus norvegicus [34] = experiment: Biodistribution in thyroid gland of rat assessed per organ at 3.6 x 10^-8 mol, iv measured after 5 mins; assay type: ADME, organism-based; conditions: in vivo; how it was run: as §3
Adrenal medulla [35] = experiment: Biodistribution in adrenal medulla of rat assessed per organ at 3.6 x 10^-8 mol, iv measured after 24 hrs; assay type: ADME, organism-based; conditions: in vivo; how it was run: as §4

Br.NCCc1cc(O)c(O)cc1[131I]
Drug uptake (Mus musculus [1]): 0.014 %ID
Drug uptake (Blood [2]): 0.48 %ID
Drug uptake (Liver [3]): 0.94 %ID
Drug uptake (Rattus norvegicus [4]): 0.251 %ID
Drug uptake (Adrenal medulla [5]): 0.0035 %ID
Drug uptake (Rattus norvegicus [6]): 0.08 %ID
Drug uptake (Mus musculus [7]): 0.094 %ID
Drug uptake (Kidney [8]): 0.194 %ID
Drug uptake (Mus musculus [9]): 0.084 %ID
Drug uptake (Liver [10]): 4.58 %ID
Drug uptake (Liver [11]): 0.48 %ID
Drug uptake (Liver [12]): 0.67 %ID
Drug uptake (Liver [13]): 1.04 %ID
Drug uptake (Mus musculus [14]): 0.158 %ID
Drug uptake (Mus musculus [15]): 0.012 %ID
Drug uptake (Liver [16]): 0.265 %ID
Drug uptake (Mus musculus [17]): 0.0087 %ID
Drug uptake [18]: 0.77 %ID
Drug uptake (Rattus norvegicus [19]): 0.0098 %ID
Drug uptake [20]: 0.0092 %ID
Drug uptake [21]: 0.0021 %ID
Drug uptake [22]: 0.0104 %ID
Drug uptake (Kidney [23]): 0.72 %ID
Drug uptake (Kidney [24]): 1.69 %ID
Drug uptake (Rattus norvegicus [25]): 0.0062 %ID
Drug uptake (Mus musculus [26]): 0.066 %ID
Drug uptake (Kidney [27]): 8.03 %ID
Drug uptake (Blood [28]): 0.0062 %ID
Drug uptake [29]: 0.48 %ID
Drug uptake (Kidney [30]): 2.37 %ID
Drug uptake (Liver [31]): 0.072 %ID
Drug uptake (Blood [32]): 0.66 %ID
Drug uptake (Adrenal medulla [33]): 0.0247 %ID
Drug uptake (Rattus norvegicus [34]): 0.029 %ID
Drug uptake (Adrenal medulla [35]): 0.0021 %ID
